From article PMC3031448 (Journal of natural products, 2009)

Legend:
[1] = system: PANC-1 human pancreatic carcinoma cells; assay: Cell cycle analysis by flow cytometry; assay type: cell-based; details: PANC-1, 24 h, doses ≤ 46.5 μM
[2] = Plasma protein binding; assay type: in vitro ADME; details: both test concentrations
[3] = system: DNA; assay: Ethidium bromide displacement; assay type: binding
[4] = system: methicillin-resistant Staphylococcus aureus 700787; assay: Antimicrobial broth dilution assay, MRSA; assay type: cell-based; details: methicillin-resistant Staphylococcous aureus
Summary of the method: (§1)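 Broth microdilution in microtiter format at 37 °C against the ATCC strains, with MIC as the read-out. C. albicans was grown in Sabouraud dextrose broth; MRSA and P. aeruginosa were grown in cation-supplemented Mueller-Hinton broth.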

[5] = system: Pseudomonas aeruginosa 27853; assay: Antimicrobial broth dilution assay, P. aeruginosa; assay type: cell-based
Summary of the method: as §1

[6] = Plasma stability, mouse; assay type: in vitro ADME; details: 3 h, both test concentrations
[7] = Solubility; assay type: physicochemical; details: three physiologically relevant pH levels
[8] = system: Candida albicans 44506; assay: Antimicrobial broth dilution assay, C. albicans; assay type: cell-based
Summary of the method: as §1

[9] = Plasma stability, human; assay type: in vitro ADME; details: 3 h, both test concentrations

CC(=O)N(C)CCc1cc(Br)c(OCCCNc2ncn(C)c3ncnc2-3)c(Br)c1 [Aphrocallistin, aphrocallistin]
cell cycle arrest [1]: induce G1 cell cycle arrest
cell cycle arrest ([1]; listed as aphrocallistin): significant cell cycle arrest at G1
protein binding [2]: moderate protein binding
displacement of ethidium bromide (direct DNA binding) [3]: no displacement of ethidium bromide was observed
antimicrobial activity [4]: did not show significant inhibition
antimicrobial activity [5]: did not show significant inhibition
plasma stability [6]: excellent stability
solubility [7]: high
antimicrobial activity [8]: did not show significant inhibition
plasma stability [9]: excellent stability
